SMILES strings stand for the structures.

The term IC50 denotes the concentration that gives 50% inhibition. As usually defined, the EC50 is the concentration giving half of the maximal effect. A low value points to greater potency.

The target in one assay is T1, Androgen receptor (Homo sapiens, UniProt P10275).
T1 sequence (P10275 whole entry): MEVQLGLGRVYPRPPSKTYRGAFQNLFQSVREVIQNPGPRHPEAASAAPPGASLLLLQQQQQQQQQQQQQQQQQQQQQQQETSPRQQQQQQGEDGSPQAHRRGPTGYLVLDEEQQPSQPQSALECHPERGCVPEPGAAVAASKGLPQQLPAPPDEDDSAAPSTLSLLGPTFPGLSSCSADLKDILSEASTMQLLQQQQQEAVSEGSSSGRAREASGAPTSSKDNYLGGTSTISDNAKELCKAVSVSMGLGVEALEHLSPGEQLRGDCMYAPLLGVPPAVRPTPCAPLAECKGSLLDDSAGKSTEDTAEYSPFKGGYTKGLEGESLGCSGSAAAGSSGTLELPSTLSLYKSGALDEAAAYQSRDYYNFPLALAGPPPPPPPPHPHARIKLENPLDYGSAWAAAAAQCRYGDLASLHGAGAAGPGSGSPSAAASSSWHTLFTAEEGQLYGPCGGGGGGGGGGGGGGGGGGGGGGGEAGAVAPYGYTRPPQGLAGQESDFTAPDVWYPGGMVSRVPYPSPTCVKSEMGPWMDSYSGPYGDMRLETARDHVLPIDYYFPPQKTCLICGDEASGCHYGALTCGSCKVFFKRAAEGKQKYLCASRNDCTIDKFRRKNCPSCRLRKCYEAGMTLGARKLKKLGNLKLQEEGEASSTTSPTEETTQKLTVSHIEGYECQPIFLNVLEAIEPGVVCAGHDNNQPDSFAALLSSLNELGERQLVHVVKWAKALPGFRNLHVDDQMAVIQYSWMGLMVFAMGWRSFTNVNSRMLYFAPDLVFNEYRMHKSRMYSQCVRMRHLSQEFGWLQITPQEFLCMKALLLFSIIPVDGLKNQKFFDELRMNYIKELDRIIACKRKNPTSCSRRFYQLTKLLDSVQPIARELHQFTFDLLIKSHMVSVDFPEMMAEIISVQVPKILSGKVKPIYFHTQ
The experiment in a line: Binding affinity for human androgen receptor.

The target in the next assay is T2, Progesterone receptor (Homo sapiens, UniProt P06401).
T2 sequence (P06401 whole entry): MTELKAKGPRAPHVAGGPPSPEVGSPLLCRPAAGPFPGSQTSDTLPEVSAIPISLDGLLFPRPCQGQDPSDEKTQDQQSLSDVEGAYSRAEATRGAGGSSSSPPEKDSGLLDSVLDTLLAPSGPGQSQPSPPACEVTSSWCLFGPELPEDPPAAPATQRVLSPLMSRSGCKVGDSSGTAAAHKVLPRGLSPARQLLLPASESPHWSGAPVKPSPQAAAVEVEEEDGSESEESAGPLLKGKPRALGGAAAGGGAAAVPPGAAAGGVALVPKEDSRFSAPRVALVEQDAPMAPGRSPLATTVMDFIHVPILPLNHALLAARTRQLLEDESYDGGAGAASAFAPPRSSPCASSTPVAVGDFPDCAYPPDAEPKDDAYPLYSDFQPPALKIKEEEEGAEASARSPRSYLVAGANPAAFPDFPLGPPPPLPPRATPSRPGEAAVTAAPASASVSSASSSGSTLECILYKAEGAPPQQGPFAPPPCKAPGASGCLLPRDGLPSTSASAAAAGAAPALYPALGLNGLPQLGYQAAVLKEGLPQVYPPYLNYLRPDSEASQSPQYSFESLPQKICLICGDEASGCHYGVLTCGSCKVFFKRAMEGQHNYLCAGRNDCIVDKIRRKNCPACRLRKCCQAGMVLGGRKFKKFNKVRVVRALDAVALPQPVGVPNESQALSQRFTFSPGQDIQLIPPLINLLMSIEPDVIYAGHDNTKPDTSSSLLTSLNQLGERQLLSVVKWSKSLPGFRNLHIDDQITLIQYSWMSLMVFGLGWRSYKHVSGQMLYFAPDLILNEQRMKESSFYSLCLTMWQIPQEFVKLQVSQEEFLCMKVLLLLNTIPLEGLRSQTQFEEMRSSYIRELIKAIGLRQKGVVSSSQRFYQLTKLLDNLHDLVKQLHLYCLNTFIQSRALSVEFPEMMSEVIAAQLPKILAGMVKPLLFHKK
The experiment in a line: Binding affinity towards human progesterone receptor. In outline: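 Receptor homogenates from frozen cell pellets in ice-cold KPO4 buffer (10 mM KPO4, 20 mM molybdate, 1 mM EDTA, 5 mM DTT, protease inhibitors), spun 35 000g 1 h at 4 °C. MR: recombinant baculovirus-expressed rat receptor, 2 nM [3H]aldosterone; PR: T-47D cell protein, 5 nM [3H]progesterone.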

Assay [1] has as its target Mineralocorticoid receptor (Rattus norvegicus) (UniProt P22199). As to the kind of experiment: Binding affinity for rat mineralocorticoid receptor.
For the next assay, the target named is T3, Estrogen receptor (Homo sapiens, UniProt P03372).
T3 sequence (P03372 whole entry): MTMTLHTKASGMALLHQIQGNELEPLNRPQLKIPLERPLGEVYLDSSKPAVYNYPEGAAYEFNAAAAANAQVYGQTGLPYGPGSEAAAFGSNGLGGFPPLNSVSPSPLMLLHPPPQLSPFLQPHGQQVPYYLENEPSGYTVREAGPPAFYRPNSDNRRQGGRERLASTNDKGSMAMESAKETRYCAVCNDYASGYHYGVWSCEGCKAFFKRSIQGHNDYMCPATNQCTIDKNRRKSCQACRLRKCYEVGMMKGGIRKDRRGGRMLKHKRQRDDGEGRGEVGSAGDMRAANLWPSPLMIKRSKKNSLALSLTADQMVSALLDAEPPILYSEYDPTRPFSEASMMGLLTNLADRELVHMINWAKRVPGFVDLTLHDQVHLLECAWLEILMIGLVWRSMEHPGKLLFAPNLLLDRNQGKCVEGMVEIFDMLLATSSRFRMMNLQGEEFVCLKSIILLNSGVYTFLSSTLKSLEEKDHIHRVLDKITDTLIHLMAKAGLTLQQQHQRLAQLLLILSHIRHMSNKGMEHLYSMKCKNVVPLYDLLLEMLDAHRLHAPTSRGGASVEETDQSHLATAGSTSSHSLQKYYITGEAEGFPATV
The experiment in a line: Binding affinity for human Estrogen receptor alpha.

For assay [2], the target named is T4, Glucocorticoid receptor (Homo sapiens, UniProt P04150).
T4 sequence (P04150 whole entry): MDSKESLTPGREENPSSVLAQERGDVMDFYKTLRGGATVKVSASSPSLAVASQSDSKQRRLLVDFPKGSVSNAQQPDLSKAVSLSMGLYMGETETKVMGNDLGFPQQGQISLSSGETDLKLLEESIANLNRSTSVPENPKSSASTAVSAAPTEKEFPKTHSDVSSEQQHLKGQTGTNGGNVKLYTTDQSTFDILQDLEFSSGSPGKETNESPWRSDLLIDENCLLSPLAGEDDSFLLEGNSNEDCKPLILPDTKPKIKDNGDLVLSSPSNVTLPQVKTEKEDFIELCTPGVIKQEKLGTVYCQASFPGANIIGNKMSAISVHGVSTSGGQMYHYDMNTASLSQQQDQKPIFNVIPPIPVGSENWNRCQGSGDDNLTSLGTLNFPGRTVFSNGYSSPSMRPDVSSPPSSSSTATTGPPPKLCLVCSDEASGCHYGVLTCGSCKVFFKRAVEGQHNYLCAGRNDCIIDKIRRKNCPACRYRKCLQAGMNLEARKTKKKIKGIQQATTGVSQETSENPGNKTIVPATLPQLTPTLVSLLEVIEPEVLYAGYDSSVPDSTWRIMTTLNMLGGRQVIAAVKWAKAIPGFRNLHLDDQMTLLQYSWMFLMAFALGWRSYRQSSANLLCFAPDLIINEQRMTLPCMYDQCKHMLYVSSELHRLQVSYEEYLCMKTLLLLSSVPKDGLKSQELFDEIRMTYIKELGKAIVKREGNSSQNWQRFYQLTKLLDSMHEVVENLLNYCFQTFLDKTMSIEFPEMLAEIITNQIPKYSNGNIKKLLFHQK
As to the kind of experiment: Binding affinity for human glucocorticoid receptor.

For another assay, the system named is Mus musculus. As to the kind of experiment: Ability to induce mouse macrophage IL-6 assay in peritoneal exudate cells harvested by […] from C57BI/6 mice. In kind it is functional, cell-based. In outline: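 Thioglycolate-elicited peritoneal exudate cells from C57Bl/6 mice, harvested day 3 in PBS/heparin, washed and resuspended at 5.6×10^5 cells/mL in RPMI 1640 with 10% heat-inactivated FCS. Compound (typically 3 μM final) preincubated 1 h at 37 °C, 5% CO2, then LPS or TNF added, 24 h. Supernatant IL-6 read; duplicate wells, three experiments.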

The target in assay [3] is T4, Glucocorticoid receptor. As to the kind of experiment: Compound was tested for inhibitory activity towards human glucocorticoid receptor.
For assay [4], the target named is T4, Glucocorticoid receptor. The experiment in a line: Ability to induce human IL-6 assay in A549 lung carcinoma cell line. In kind it is functional, cell-based.
Assay [5] addresses T4, Glucocorticoid receptor. As to the kind of experiment: Glucocorticoid induced transactivation of human tyrosine amino transferase in HepG2 cells. In kind it is functional, cell-based.
Assay [6] has as its target T4, Glucocorticoid receptor. As to the kind of experiment: Ability to induce human glutamine synthetase in skeletal muscle cells. In kind it is cell-based.

Sequence of Mineralocorticoid receptor (Rattus norvegicus) (P22199 whole entry, looked up): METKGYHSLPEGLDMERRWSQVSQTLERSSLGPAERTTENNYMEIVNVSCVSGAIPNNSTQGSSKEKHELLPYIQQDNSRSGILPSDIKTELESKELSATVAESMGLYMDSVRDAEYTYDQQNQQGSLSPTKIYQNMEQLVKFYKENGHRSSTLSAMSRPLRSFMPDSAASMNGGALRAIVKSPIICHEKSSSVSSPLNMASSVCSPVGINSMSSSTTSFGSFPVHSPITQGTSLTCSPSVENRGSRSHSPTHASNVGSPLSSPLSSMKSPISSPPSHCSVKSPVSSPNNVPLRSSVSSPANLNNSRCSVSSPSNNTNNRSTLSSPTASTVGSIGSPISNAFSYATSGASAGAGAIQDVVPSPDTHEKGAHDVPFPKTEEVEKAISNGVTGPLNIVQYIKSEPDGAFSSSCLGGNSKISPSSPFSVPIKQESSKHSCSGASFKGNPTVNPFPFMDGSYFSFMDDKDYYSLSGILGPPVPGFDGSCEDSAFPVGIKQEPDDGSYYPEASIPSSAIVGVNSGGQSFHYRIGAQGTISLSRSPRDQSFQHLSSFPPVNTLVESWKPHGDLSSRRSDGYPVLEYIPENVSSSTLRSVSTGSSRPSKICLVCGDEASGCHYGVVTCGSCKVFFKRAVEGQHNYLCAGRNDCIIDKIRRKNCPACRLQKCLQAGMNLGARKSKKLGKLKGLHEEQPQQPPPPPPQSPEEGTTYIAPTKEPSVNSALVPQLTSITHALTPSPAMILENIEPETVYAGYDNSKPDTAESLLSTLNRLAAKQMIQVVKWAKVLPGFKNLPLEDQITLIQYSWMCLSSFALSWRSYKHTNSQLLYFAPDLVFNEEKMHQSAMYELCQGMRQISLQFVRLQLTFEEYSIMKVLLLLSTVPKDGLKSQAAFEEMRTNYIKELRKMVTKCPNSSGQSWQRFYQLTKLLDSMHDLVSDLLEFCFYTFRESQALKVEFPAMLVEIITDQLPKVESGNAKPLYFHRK

For the compound `C[C@]12Cc3cnn(-c4ccc(F)cc4)c3C=C1CCC[C@@H]2[C@H](O)c1ccc(F)cc1`, the IC50 at Androgen receptor was > 5 µM; at Progesterone receptor, > 1 µM; in assay [1], > 5 µM; at Estrogen receptor it was > 1 µM.
As for `C[C@]12Cc3cnn(-c4ccc(F)cc4)c3C=C1CCC[C@@H]2[C@](C)(O)c1ccc(F)cc1`, the IC50 at Glucocorticoid receptor [2] was 0.0025 µM; at Glucocorticoid receptor [3], 0.0025 µM; on Androgen receptor, > 5 µM; on Progesterone receptor, > 1 µM; in assay [1] it was > 5 µM; at Estrogen receptor, > 1 µM. Besides, the EC50 in the assay on Mus musculus amounted to 0.0014 µM; on Glucocorticoid receptor [4] it was 0.0022 µM; on Glucocorticoid receptor [5], 0.0572 µM; at Glucocorticoid receptor [6], 0.13 µM.
With `COc1cc([C@H](O)[C@H]2CCCC3=Cc4c(cnn4-c4ccc(F)cc4)C[C@@]32C)cc(F)c1F`, the IC50 is 0.0019 µM on Glucocorticoid receptor [2]; 0.0019 µM at Glucocorticoid receptor [3]; > 5 µM at Androgen receptor; > 1 µM at Progesterone receptor; > 5 µM in assay [1]; > 1 µM on Estrogen receptor. Besides, the EC50 was determined as 0.0152 µM with Mus musculus, 0.0144 µM at Glucocorticoid receptor [4] and 0.521 µM at Glucocorticoid receptor [5].
As for `C=CCC[C@H](O)[C@H]1CCCC2=Cc3c(cnn3-c3ccc(F)cc3)C[C@@]21C`, the IC50 on Glucocorticoid receptor [2] was 0.0042 µM; against Glucocorticoid receptor [3], 0.0011 µM; on Androgen receptor, > 5 µM; on Progesterone receptor, > 1 µM; in assay [1] it was > 5 µM; at Estrogen receptor, > 1 µM. Besides, the values for the EC50 in the assay with Mus musculus, at Glucocorticoid receptor [4] and at Glucocorticoid receptor [5] were 0.0057 µM, 0.0044 µM and 0.256 µM, respectively.
Turning to `C[C@]12Cc3cnn(-c4ccc(F)cc4)c3C=C1CCC[C@@H]2[C@@H](O)c1ccccc1`, the IC50 on Glucocorticoid receptor [2] was 0.0084 µM; against Glucocorticoid receptor [3], 0.0084 µM; on Androgen receptor, > 5 µM; at Progesterone receptor, 0.66 µM; in assay [1] it was > 5 µM; on Estrogen receptor, > 1 µM. In addition, the EC50 with Mus musculus was 0.111 µM; on Glucocorticoid receptor [4], 0.0029 µM.

The values above are taken from ChEMBL document CHEMBL1137074, “Novel N-arylpyrazolo[3,2-c]-based ligands for the glucocorticoid receptor: receptor binding and in vivo activity” (J Med Chem, 2004).
